{"source": "paper PMC11390321", "about": "(Cancer chemotherapy and pharmacology, 2024)", "experiment": "Dose linearity study: single IV dose PK, noncompartmental analysis", "format": "in vivo, female BALB/c mice", "conditions": "for β, slope of Ln(AUC0-∞) versus Ln(dose): 2–60 mg/kg IV, power model; for AUC(0-inf) / Cmax / Tmax / Vd / half-life / AUC(0-t) / clearance: female, BALB/c, mouse, iv; for AUC(0-inf) / Cmax / Tmax / Vd / half-life / AUC(0-t) / clearance / AUC0-t/dose / AUC0-∞ /dose / AUC0–360/dose / AUCextrap / Cmax/dose / Tlast: plasma; for clearance: CL; for AUC extrapolated beyond 24 h in tissues: tissues with a quantifiable 24 h sample; for 0–24 h feces / 0–24 h urine: unchanged drug", "summary_of_the_method": "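Single ~30 s tail-vein bolus of test compound in 12% captisol (pH 4, acetic acid), 2.0, 6.0, 20 or 60 mg/kg, female BALB/c mice 5–7 weeks old, N=3 per time point. Plasma and tissues taken 5–1,440 min; pooled 24 h urine/feces from metabolic cages. LC-MS/MS with [D7] internal standard. NCA, Bailer AUC. Dose linearity via slope of Ln AUC0-∞ versus Ln dose against β=1.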"}
{"smiles": "CNCc1ccc(-c2cc(-c3nc(-c4ccc(S(=O)(=O)C(C)C)cc4)cnc3N)on2)cc1", "note": "[berzosertib]", "values": [{"measurement": "β, slope of Ln(AUC0-∞) versus Ln(dose)", "setting": "Brain", "value": "1.17 (95% CI: 0.786 – 1.56)"}, {"measurement": "β, slope of Ln(AUC0-∞) versus Ln(dose)", "setting": "Kidney", "value": "1.35 (95% CI: 0.960 – 1.73)"}, {"measurement": "β, slope of Ln(AUC0-∞) versus Ln(dose)", "setting": "Lung", "value": "1.30 (95% CI: 0.804 – 1.79)"}, {"measurement": "unchanged drug recovered in feces", "setting": "across all groups (2–60 mg/kg IV), 0–24 h", "value": "< 4", "unit": "%"}, {"measurement": "increase in volume of distribution (Vd)", "setting": "between 2 and 60 mg/kg IV", "value": "more than 3 fold"}, {"measurement": "AUC(0-inf)", "setting": "2 mg/kg", "value": 867, "unit": "ng·h/mL"}, {"measurement": "Cmax", "setting": "2 mg/kg", "value": 1480, "unit": "ng/mL"}, {"measurement": "Tmax", "setting": "2 mg/kg", "value": 5, "unit": "min"}, {"measurement": "Vd", "setting": "2 mg/kg", "value": 8.49, "unit": "L/kg"}, {"measurement": "half-life", "setting": "2 mg/kg", "value": 2.55, "unit": "h"}, {"measurement": "AUC(0-t)", "setting": "2 mg/kg, AUC0-t, 2.0 mg/kg IV", "value": 765, "unit": "ng·h/mL"}, {"measurement": "AUC(0-t)", "setting": "2 mg/kg, AUC0–360, plasma, 2.0 mg/kg IV", "value": 765, "unit": "ng·h/mL"}, {"measurement": "AUC(0-inf)", "setting": "6 mg/kg", "value": 2450, "unit": "ng·h/mL"}, {"measurement": "Cmax", "setting": "6 mg/kg", "value": 3470, "unit": "ng/mL"}, {"measurement": "Tmax", "setting": "6 mg/kg", "value": 5, "unit": "min"}, {"measurement": "Vd", "setting": "6 mg/kg", "value": 9.63, "unit": "L/kg"}, {"measurement": "half-life", "setting": "6 mg/kg", "value": 2.73, "unit": "h"}, {"measurement": "AUC(0-t)", "setting": "6 mg/kg, AUC0-t, 6.0 mg/kg IV", "value": 2100, "unit": "ng·h/mL"}, {"measurement": "AUC(0-t)", "setting": "6 mg/kg, AUC0–360, plasma, 6.0 mg/kg IV", "value": 2100, "unit": "ng·h/mL"}, {"measurement": "AUC(0-inf)", "setting": "20 mg/kg", "value": 10200, "unit": "ng·h/mL"}, {"measurement": "Cmax", "setting": "20 mg/kg", "value": 10200, "unit": "ng/mL"}, {"measurement": "Tmax", "setting": "20 mg/kg", "value": 5, "unit": "min"}, {"measurement": "Vd", "setting": "20 mg/kg", "value": 11.9, "unit": "L/kg"}, {"measurement": "half-life", "setting": "20 mg/kg", "value": 4.22, "unit": "h"}, {"measurement": "AUC(0-t)", "setting": "20 mg/kg, AUC0-t, 20 mg/kg IV", "value": 10100, "unit": "ng·h/mL"}, {"measurement": "AUC(0-t)", "setting": "20 mg/kg, AUC0–360, plasma, 20 mg/kg IV", "value": 7070, "unit": "ng·h/mL"}, {"measurement": "clearance", "setting": "20 mg/kg, calculated using AUC0-∞, 20 mg/kg IV", "value": 32.6, "unit": "mL/min/kg"}, {"measurement": "clearance", "setting": "20 mg/kg, calculated using AUC0–360, 20 mg/kg IV", "value": 47.2, "unit": "mL/min/kg"}, {"measurement": "AUC(0-inf)", "setting": "60 mg/kg", "value": 35400, "unit": "ng·h/mL"}, {"measurement": "Cmax", "setting": "60 mg/kg", "value": 21200, "unit": "ng/mL"}, {"measurement": "Tmax", "setting": "60 mg/kg", "value": 5, "unit": "min"}, {"measurement": "Vd", "setting": "60 mg/kg", "value": 25.6, "unit": "L/kg"}, {"measurement": "half-life", "setting": "60 mg/kg", "value": 10.5, "unit": "h"}, {"measurement": "AUC(0-t)", "setting": "60 mg/kg, AUC0-t, 60 mg/kg IV", "value": 29400, "unit": "ng·h/mL"}, {"measurement": "AUC(0-t)", "setting": "60 mg/kg, AUC0–360, plasma, 60 mg/kg IV", "value": 15500, "unit": "ng·h/mL"}, {"measurement": "AUC0-t/dose", "setting": "2.0 mg/kg IV", "value": 23.0}, {"measurement": "AUC0-∞ /dose", "setting": "2.0 mg/kg IV", "value": 26.0}, {"measurement": "AUC0–360/dose", "setting": "2.0 mg/kg IV", "value": 23.0}, {"measurement": "AUCextrap", "setting": "2.0 mg/kg IV", "value": 11.7, "unit": "%"}, {"measurement": "Cmax/dose", "setting": "2.0 mg/kg IV", "value": 0.738}, {"measurement": "Tlast", "setting": "2.0 mg/kg IV", "value": 360, "unit": "min"}, {"measurement": "AUC0-t/dose", "setting": "6.0 mg/kg IV", "value": 21.1}, {"measurement": "AUC0-∞ /dose", "setting": "6.0 mg/kg IV", "value": 24.6}, {"measurement": "AUC0–360/dose", "setting": "6.0 mg/kg IV", "value": 21.1}, {"measurement": "AUCextrap", "setting": "6.0 mg/kg IV", "value": 14.2, "unit": "%"}, {"measurement": "Cmax/dose", "setting": "6.0 mg/kg IV", "value": 0.578}, {"measurement": "Tlast", "setting": "6.0 mg/kg IV", "value": 360, "unit": "min"}, {"measurement": "AUC0-t/dose", "setting": "20 mg/kg IV", "value": 30.3}, {"measurement": "AUC0-∞ /dose", "setting": "20 mg/kg IV", "value": 30.7}, {"measurement": "AUC0–360/dose", "setting": "20 mg/kg IV", "value": 21.2}, {"measurement": "AUCextrap", "setting": "20 mg/kg IV", "value": 1.39, "unit": "%"}, {"measurement": "Cmax/dose", "setting": "20 mg/kg IV", "value": 0.512}, {"measurement": "AUC0-t/dose", "setting": "60 mg/kg IV", "value": 29.4}, {"measurement": "AUC0-∞ /dose", "setting": "60 mg/kg IV", "value": 35.4}, {"measurement": "AUC0–360/dose", "setting": "60 mg/kg IV", "value": 15.5}, {"measurement": "AUCextrap", "setting": "60 mg/kg IV", "value": 17.0, "unit": "%"}, {"measurement": "Cmax/dose", "setting": "60 mg/kg IV", "value": 0.353}, {"measurement": "AUC extrapolated beyond 24 h in tissues", "setting": "60 mg/kg", "value": "> 20", "unit": "%"}, {"measurement": "AUC extrapolated beyond 24 h in tissues", "setting": "2, 6 and 20 mg/kg groups", "value": "< 3", "unit": "%"}, {"measurement": "0–24 h feces", "setting": "2.0 mg/kg IV", "value": 1.78, "unit": "% dose"}, {"measurement": "0–24 h urine", "setting": "2.0 mg/kg IV", "value": 40.6, "unit": "% dose"}, {"measurement": "0–24 h feces", "setting": "6.0 mg/kg IV", "value": 3.41, "unit": "% dose"}, {"measurement": "0–24 h urine", "setting": "6.0 mg/kg IV", "value": 49.2, "unit": "% dose"}, {"measurement": "0–24 h feces", "setting": "20 mg/kg IV", "value": 1.48, "unit": "% dose"}, {"measurement": "0–24 h urine", "setting": "20 mg/kg IV", "value": 55.8, "unit": "% dose"}, {"measurement": "0–24 h feces", "setting": "60 mg/kg IV", "value": 2.02, "unit": "% dose"}, {"measurement": "0–24 h urine", "setting": "60 mg/kg IV, 60 mg/kg", "value": 28, "unit": "% dose"}]}
